Experiments:
CCRF-CEM [1] = test: Inhibition of RNA synthesis in human CCRF-CEM assessed as assessed as BrdU incorporation after 24 by flow cytometry; type: functional
CCRF-CEM [2] = test: Cell cycle arrest in human CCRF-CEM assessed as accumulation at subG1 phase at 1 x GIC50 after 24 hrs by flow cytometry; type: functional
In short: (§1)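 Subconfluent CCRF-CEM (5 × 10⁵ cells/mL, RPMI 1640 + 10% FCS, 37 °C CO₂) exposed 24 h at 1× or 5× GIC₅₀, vehicle controls alongside. Cells fixed overnight in 70% ethanol at -20 °C, hypotonic citrate wash, RNase 50 μg/mL, propidium iodide stain, 488 nm flow cytometry. Sub-G1 = particles with PI content below G0/G1 cells. Reported as % of total cells.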

CCRF-CEM [3] = test: Cell cycle arrest in human CCRF-CEM assessed as accumulation at subG1 phase at 5 x GIC50 after 24 hrs by flow cytometry; type: functional; in short: as §1
CCRF-CEM [4] = test: Cell cycle arrest in human CCRF-CEM assessed as accumulation at G1 phase at 1 x GIC50 after 24 hrs by flow cytometry; type: functional; in short: as §1
CCRF-CEM [5] = test: Cell cycle arrest in human CCRF-CEM assessed as accumulation at G1 phase at 5 x GIC50 after 24 hrs by flow cytometry; type: functional; in short: as §1
CCRF-CEM [6] = test: Cell cycle arrest in human CCRF-CEM assessed as accumulation at S phase at 1 x GIC50 after 24 hrs by flow cytometry; type: functional; in short: as §1
CCRF-CEM [7] = test: Cell cycle arrest in human CCRF-CEM assessed as accumulation at S phase at 5 x GIC50 after 24 hrs by flow cytometry; type: functional; in short: as §1
CCRF-CEM [8] = test: Cell cycle arrest in human CCRF-CEM assessed as accumulation at G2/M phase at 1 x GIC50 after 24 hrs by flow cytometry; type: functional; in short: as §1
CCRF-CEM [9] = test: Cell cycle arrest in human CCRF-CEM assessed as accumulation at G2/M phase at 5 x GIC50 after 24 hrs by flow cytometry; type: functional; in short: as §1
CCRF-CEM [10] = test: Antimitotic activity in human CCRF-CEM cells assessed as decrease in mitotic histone H3 at 1 x GIC50; type: functional; set-up: scale not given: the % may be the effect or the level left
In short: (§2)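 CCRF-CEM cells seeded subconfluent at 5 × 10⁵ cells/mL in RPMI 1640 with 10% FCS, 10 mM glutamine, penicillin/streptomycin, 37 °C humidified CO₂. Exposed 24 h at 1× or 5× GIC₅₀; vehicle controls harvested at 24 h. Ethanol-fixed cells labelled with anti-phospho-histone H3 Ser10 and mitotic cells counted by flow cytometry as % of total population.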

CCRF-CEM [11] = test: Antimitotic activity in human CCRF-CEM cells assessed as decrease in mitotic histone H3 at 5 x GIC50; type: functional; set-up: scale not given: the % may be the effect or the level left; in short: as §2
CCRF-CEM [12] = test: Inhibition of RNA synthesis in human CCRF-CEM assessed as assessed as BrdU incorporation at 1 x GIC50 after 24 by flow cytometry; type: functional; set-up: scale not given: the % may be the effect or the level left
In short: (§3)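 CCRF-CEM culture as for cell cycle (24 h, 1× or 5× GIC₅₀). Cells pulsed 30 min with 1 mM bromouridine before harvest. Fixed in 1% paraformaldehyde/0.05% NP-40. Stained with anti-BrdU antibody cross-reacting with BrU, then FITC secondary, PI and RNase A. BrU+ cells quantified by 488 nm flow cytometry.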

CCRF-CEM [13] = test: Inhibition of RNA synthesis in human CCRF-CEM assessed as assessed as BrdU incorporation at 5 x GIC50 after 24 by flow cytometry; type: functional; set-up: scale not given: the % may be the effect or the level left; in short: as §3
CCRF-CEM [14] = test: Inhibition of DNA synthesis in human CCRF-CEM assessed as assessed as BrdU incorporation at 1 x GIC50 after 24 by flow cytometry; type: functional; set-up: scale not given: the % may be the effect or the level left
In short: (§4)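 Culture as for cell cycle work (CCRF-CEM, 24 h, 1× or 5× GIC₅₀). Pulse with 10 μM BrdU for 30 min before harvest. Fixed in 70% ethanol, DNA denatured in 2 M HCl, neutralized with 0.1 M borax. Stained with anti-BrdU and FITC secondary, plus PI 0.1 mg/mL and RNase A. BrdU+ cells counted by flow cytometry.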

CCRF-CEM [15] = test: Inhibition of DNA synthesis in human CCRF-CEM assessed as assessed as BrdU incorporation at 5 x GIC50 after 24 by flow cytometry; type: functional; set-up: scale not given: the % may be the effect or the level left; in short: as §4
CCRF-CEM [16] = test: Inhibition of DNA synthesis in human CCRF-CEM assessed as assessed as BrdU incorporation after 24 by flow cytometry; type: functional
[17] = Cytostatic activity against human Hs578 cells after 5 days by SRB assay; type: functional; settings: Hs578, 120 h
In short: (§5)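 Cells seeded in RPMI (colon, breast, lung lines), MEM (Du145) or F12K (PC3) with 10% FBS, 37 °C overnight. Day-zero plates fixed with cold 10% TCA. Compounds added as 5-fold serial dilutions for 5 days. Fixed, stained with 0.057% SRB in 1% acetic acid, dye solubilized in 10 mM Tris pH 10.5, A500 read. Growth % corrected for day-0 OD; GIC₅₀ from sigmoidal fit.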

HL-60 = test: Cytotoxicity against human HL60 cells after 3 days by XTT assay; type: functional, cell-based; settings: HL-60, 72 h
In short: (§6)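 Cell viability of CCRF-CEM, HL60 and HeLa cells measured by XTT assay after 72 h incubation with compounds. IC₅₀ taken as mean of 2–4 independent experiments.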

CCRF-CEM [18] = test: Cytotoxicity against human CCRF-CEM cells after 3 days by XTT assay; type: functional, cell-based; settings: 72 h; in short: as §6
[19] = Cytotoxicity against human HeLaS3 cells after 3 days by XTT assay; type: functional, cell-based; settings: HeLa S3, 72 h
NCI-H23 = test: Cytotoxicity against human NCI-H23 cells after 5 days by SRB assay; type: functional; settings: NCI-H23, 120 h; in short: as §5
PC-3 = test: Cytotoxicity against human PC3 cells after 5 days by SRB assay; type: functional; settings: PC-3, 120 h; in short: as §5
HCT-15 = test: Cytotoxicity against human HCT15 cells after 5 days by SRB assay; type: functional; settings: HCT-15, 120 h; in short: as §5
BT-549 = test: Cytotoxicity against human BT549 cells after 5 days by SRB assay; type: functional; settings: BT-549, 120 h; in short: as §5
A549 = test: Cytostatic activity against human A549 cells after 5 days by SRB assay; type: functional; settings: A549, 120 h; in short: as §5
DU-145 = test: Cytostatic activity against human DU145 cells after 5 days by SRB assay; type: functional; settings: DU-145, 120 h; in short: as §5
HCT-116 = test: Cytostatic activity against human HCT116 cells after 5 days by SRB assay; type: functional; settings: HCT-116, 120 h; in short: as §5

| Structure (SMILES) | Activity (CCRF-CEM [2]) | Activity (CCRF-CEM [3]) | Activity (CCRF-CEM [4]) | Activity (CCRF-CEM [5]) | Activity (CCRF-CEM [6]) | Activity (CCRF-CEM [7]) | Activity (CCRF-CEM [8]) | Activity (CCRF-CEM [9]) | Activity (CCRF-CEM [10]) | Activity (CCRF-CEM [11]) | Activity (CCRF-CEM [12]) | Activity (CCRF-CEM [13]) | Activity (CCRF-CEM [14]) | Activity (CCRF-CEM [15]) | GI50 [17] | IC50 (HL-60) | GI50 (NCI-H23) | GI50 (PC-3) | GI50 (HCT-15) | GI50 (BT-549) | further results |
| --- | --- | --- | --- | --- | --- | --- | --- | --- | --- | --- | --- | --- | --- | --- | --- | --- | --- | --- | --- | --- | --- |
| Nc1nc(Cl)nc2c1ncn2[C@H]1C[C@H](O)[C@@H](CO)O1 [CLADRIBINE] | 48% | 61.5% | 73.2% | 61.6% | 24.9% | 30.8% | 1.9% | 7.6% | 0.85% | 0.44% | 46.2% | 41.3% | 32.1% | 13% | – | – | – | – | – | – | inhibition (INH) (CCRF-CEM [1]): 44.77%; inhibition (INH) (CCRF-CEM [16]): 9.54% |
| OC[C@H]1O[C@@H](n2cc(F)c3c(-c4cccs4)ncnc32)[C@H](O)[C@@H]1O | 17.1% | 43.4% | 43.9% | 40.4% | 46.7% | 50.5% | 9.3% | 9.1% | 0.85% | 0.47% | 28.4% | 5.7% | 56.2% | 47% | 130 nM | 4300 nM | 1500 nM | 90 nM | 18 nM | 81 nM | IC50 (CCRF-CEM [18]): 270 nM; IC50 [19]: 4300 nM; GI50 (A549): 61 nM; GI50 (DU-145): 9 nM; GI50 (HCT-116): 9 nM |
| OC[C@H]1O[C@@H](n2ccc3c(-c4cccs4)ncnc32)[C@H](O)[C@@H]1O | 13.7% | 55% | 45.5% | 47% | 42.2% | 47% | 12.2% | 6% | 0.87% | 0.44% | 28.5% | 3.5% | 55.5% | 38.3% | 100 nM | 1200 nM | 430 nM | 33 nM | 78 nM | 23 nM | IC50 (CCRF-CEM [18]): 290 nM; IC50 [19]: 8800 nM; GI50 (A549): 45 nM; GI50 (DU-145): 9 nM; GI50 (HCT-116): 49 nM |
| Nc1ccn([C@@H]2O[C@H](CO)[C@@H](O)C2(F)F)c(=O)n1 [GEMCITABINE] | 24.1% | 54% | 27.1% | 67.1% | 72.3% | 30.5% | 0.6% | 2.3% | 0.78% | 0.53% | 54.7% | 44.8% | 56.7% | 9.5% | – | – | 2 nM | 6 nM | 3 nM | 4 nM | – |
| OC[C@H]1O[C@@H](n2ccc3c(-c4ccoc4)ncnc32)[C@H](O)[C@@H]1O | 39.8% | 61.2% | 55.6% | 54.4% | 37.3% | 39.7% | 7.1% | 5.9% | 0.84% | 0.39% | 14% | 7.2% | 44.6% | 28.9% | 260 nM | 1500 nM | 280 nM | 96 nM | 86 nM | 35 nM | IC50 (CCRF-CEM [18]): 1900 nM; IC50 [19]: 4600 nM; GI50 (A549): 73 nM; GI50 (DU-145): 36 nM; GI50 (HCT-116): 92 nM |

Reference: ChEMBL document CHEMBL1156780, “6-(Het)aryl-7-deazapurine ribonucleosides as novel potent cytostatic agents” (J Med Chem, 2010)
